The values that follow come from article PMC6217710 (Pain Medicine: The Official Journal of the American Academy …, 2018).

Series [1] concerns healthy male subjects. Kind of series: Laser-evoked potentials. In kind it is in vivo, human. Summed up:
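Crossover in 24 healthy CYP2D6 extensive/intermediate-metabolizer males: 4 double-blind, double-dummy single-dose periods with 6-day washouts. Back skin got topical 1% alcoholic capsaicin under occlusion for 25 min, then two CO2-laser rekindling sessions. Each session used ≥13 80-msec laser stimuli at the fixed individual pain-threshold intensity. Vertex EEG (Cz vs right mastoid, artifacts rejected) recorded predose and hourly to 8 h. Value is the N2-P2 amplitude difference vs placebo.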

Series [2] has as its system healthy male subjects. Kind of series: Postlaser pain visual analog scale. The format is in vivo, human. To be noted: all subjects. Summed up:
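Measured in the same capsaicin-pretreated back-skin sessions of the 4-period crossover (24 healthy males, double-blind, single doses, 6-day washout). Laser intensity was held at each subject's pain threshold, set on untreated skin during screening. After the laser stimuli, subjects rated pain on a 0–100 mm visual analog scale, expressed as %. Ratings were taken predose and hourly up to 8 h, compared against placebo.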

Series [3] can be described thus: Plasma pharmacokinetics after single oral dose. The format is in vivo. To be noted: human, 150 mg.
Series [4] concerns healthy male subjects. Kind of series: Safety and tolerability. The format is in vivo, human.
Series [5] relates to healthy male subjects. To be noted: previous data in healthy subjects; cited from earlier work.

Structures are written as SMILES.

As usually defined, the Tmax is the time at which the peak concentration occurs. One may read the Cmax as the highest concentration seen after dosing. Consider `CC(C)C[C@H](CN)CC(=O)O` [Pregabalin, pregabalin], for which the “Difference in LEP N2-P2 PtP amplitudes” value in series [1] (pregabalin 150 mg single dose vs placebo, all subjects (n = 24)) is on record as “–3.30 μV”. In addition, the “LEP N2-P2 PtP amplitude value” in series [1] (pregabalin 150 mg, overall, all subjects) amounted to 26.7 μV. Further, the “Difference in VAS pain” value in series [2] (pregabalin 150 mg vs placebo) is given as “–9.90%”. In series [2] (pregabalin 150 mg), this compound returned a VAS pain score of 36.6%. Moreover, the Tmax in series [3] is 1.08 h. Also, in series [3] (mean Cmax, pregabalin 150 mg single oral dose), the highest level (Cmax) was 3480 ng/mL. For the same compound, the “Subjects who reported TEAEs” value in series [4] (during treatment with pregabalin 150 mg) turned out to be 50%. For the same compound, in series [4] (pregabalin 150 mg (n = 24)), the “Any TEAE” value was 12 (50) No. (%), the Dizziness is given as 6 (25) No. (%), the “Drug-related TEAE” value is reported as 12 (50) No. (%) and the Fatigue is recorded as 4 (17) No. (%). For the same compound, in series [4] (pregabalin 150 mg (n = 24)), the Headache is on record as 0 No. (%), the Nausea was 1 (4) No. (%), the “Serious TEAE” value is reported as 0 No. (%) and the Somnolence is 1 (4) No. (%). Moreover, in series [4] (pregabalin 150 mg (n = 24)), the Vertigo is reported as 3 (13) No. (%). Further, in series [5], the “Reductions in PtP amplitudes of LEPs maintained postdose” value was “more than six hours” and the “Start of reductions in PtP amplitudes of LEPs” value is reported as “one to two hours postadministration”.
